Experimental findings from ChEMBL document CHEMBL1139868, “Synthesis, DNA binding, and Leishmania topoisomerase inhibition activities of a novel series of anthra[1,2-d]imidazole-6,11-dione derivatives” (J Med Chem, 2007) are described below.

In one assay the test system is DNA. The experiment in a line: Binding affinity to calf thymus double stranded DNA. The conditions noted are these: Bos taurus. The assay is classed as nucleic-acid assay. In short, it runs like this:
(§1)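 UV-vis absorption titration: increasing concentrations of dsDNA (calf thymus DNA, poly[d(A-T)]2 or poly[d(G-C)]2) added to ligand in buffer. Hypochromicity and red-shift of the long-wavelength absorption band were followed. Binding constants were obtained by the half-reciprocal plot method.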

Assay [1] is described as follows: Binding affinity to double stranded poly[d[A-T)]2 DNA. The conditions noted are these: Homo sapiens. The gist of the method: as §1
The nature of assay [2]: Binding affinity to double stranded poly[d[G-C)]2 DNA. The conditions noted are these: Homo sapiens. In short, it runs like this: as §1
Assay [3] has as its target T1, DNA topoisomerase I (Leishmania donovani donovani) (UniProt Q9NJG8).
T1 sequence (whole entry): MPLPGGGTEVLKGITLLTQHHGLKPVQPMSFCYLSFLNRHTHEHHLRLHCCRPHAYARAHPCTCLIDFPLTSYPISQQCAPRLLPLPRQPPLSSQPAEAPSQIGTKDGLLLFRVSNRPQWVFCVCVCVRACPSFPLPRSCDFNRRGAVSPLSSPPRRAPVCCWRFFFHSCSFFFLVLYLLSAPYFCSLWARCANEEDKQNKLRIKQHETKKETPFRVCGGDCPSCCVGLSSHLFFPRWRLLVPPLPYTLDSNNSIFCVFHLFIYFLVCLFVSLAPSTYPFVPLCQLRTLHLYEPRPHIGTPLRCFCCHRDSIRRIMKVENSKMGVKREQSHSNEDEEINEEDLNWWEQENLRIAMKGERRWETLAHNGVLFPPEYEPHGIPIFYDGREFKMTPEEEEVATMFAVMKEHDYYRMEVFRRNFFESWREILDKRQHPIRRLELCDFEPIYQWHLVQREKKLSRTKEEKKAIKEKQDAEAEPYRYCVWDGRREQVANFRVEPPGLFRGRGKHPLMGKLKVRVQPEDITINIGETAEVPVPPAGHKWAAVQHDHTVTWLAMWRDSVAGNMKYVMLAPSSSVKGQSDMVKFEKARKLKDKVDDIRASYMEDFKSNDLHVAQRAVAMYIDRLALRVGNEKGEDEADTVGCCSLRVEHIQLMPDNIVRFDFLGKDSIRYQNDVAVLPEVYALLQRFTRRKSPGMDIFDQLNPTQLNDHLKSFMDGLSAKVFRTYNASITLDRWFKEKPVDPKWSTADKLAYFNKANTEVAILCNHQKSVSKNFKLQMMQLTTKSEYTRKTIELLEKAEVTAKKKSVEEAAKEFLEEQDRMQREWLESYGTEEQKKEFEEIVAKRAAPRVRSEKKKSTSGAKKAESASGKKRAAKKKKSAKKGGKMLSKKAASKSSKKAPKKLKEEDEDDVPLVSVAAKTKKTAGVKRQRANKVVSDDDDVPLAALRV
The experiment in a line: Inhibition of Leishmania donovani topoisomerase 1-induced relaxation activity assessed as recovery of supercoiled DNA at 50 uM.

Assay [4] has as its target T1, DNA topoisomerase I (Leishmania donovani donovani). Briefly: Inhibition of Leishmania donovani topoisomerase 1-induced relaxation activity assessed as recovery of supercoiled DNA at 10 uM.
For assay [5] the target is unchanged. Briefly: Inhibition of Leishmania donovani topoisomerase 1-induced relaxation activity assessed as recovery of supercoiled DNA at 20 uM.

What is called inhibition is how much of the control response was suppressed. Consider `O=C1c2ccccc2C(=O)c2c1ccc1nc(-c3ccc(OCCCN4CCN(CCO)CC4)cc3)[nH]c21`, for which the Ka is 1.9 10^5/M with DNA, 3 10^5/M in assay [1] and 2.2 10^5/M in assay [2]. The inhibition in assay [3] is 5%.

Consider `CN1CCN(CCCOc2ccc(-c3nc4ccc5c(c4[nH]3)C(=O)c3ccccc3C5=O)cc2)CC1`, for which the results for the Ka (in the assay with DNA; in assay [1]; in assay [2]) were 1 10^5/M, 2.8 10^5/M and 1.9 10^5/M, respectively. Besides, the inhibition in assay [3] turned out to be 10%.

On to `O=C1c2ccccc2C(=O)c2c1ccc1nc(-c3ccc(OCCCN4CCOCC4)cc3)[nH]c21`, for which the Ka in the assay with DNA is 0.6 10^5/M; in assay [1] it was 1.1 10^5/M; in assay [2], 0.5 10^5/M. For the same molecule, the values for the inhibition in assay [4], in assay [5] and in assay [3] were 46%, 77% and 92%, respectively.

Take `O=C1c2ccccc2C(=O)c2c1ccc1nc(-c3ccccn3)[nH]c21`: the figures for the inhibition in assay [4], in assay [5] and in assay [3] were 9%, 20% and 75%, respectively.

As to `CCN(CC)CCCOc1ccc(-c2nc3ccc4c(c3[nH]2)C(=O)c2ccccc2C4=O)cc1`, the Ka in the assay with DNA was 1.9 10^5/M; in assay [1], 3.2 10^5/M; in assay [2], 2.3 10^5/M. Besides, the inhibition in assay [5] is 2%; in assay [3] it was 10%.

On to `O=C1c2ccccc2C(=O)c2c1ccc1nc(-c3ccc(OCCCn4ccnc4)cc3)[nH]c21`, for which the Ka is 1.1 10^5/M in the assay with DNA, 1.8 10^5/M in assay [1] and 0.6 10^5/M in assay [2]. In addition, the inhibition in assay [4] came to 62%; in assay [5], 77%; in assay [3], 91%.

On to `CC[C@@]1(O)C(=O)OCc2c1cc1n(c2=O)Cc2cc3ccccc3nc2-1`, for which the inhibition was 39% in assay [4], 55% in assay [5] and 65% in assay [3].

For the molecule `CN(C)CCCOc1ccc(-c2nc3ccc4c(c3[nH]2)C(=O)c2ccccc2C4=O)cc1`, the Ka in the assay on DNA is 2.1 10^5/M; in assay [1], 4.1 10^5/M; in assay [2], 3 10^5/M. Besides, the inhibition in assay [3] stood at 5%.

Regarding `O=C1c2ccccc2C(=O)c2c1ccc1nc(-c3ccc(OCCCn4cnnn4)cc3)[nH]c21`, the Ka with DNA was 0.5 10^5/M; in assay [1] it was 0.5 10^5/M; in assay [2], 0.3 10^5/M. The figures for the inhibition in assay [4], in assay [5] and in assay [3] were 80%, 92% and 95%, respectively.

With `O=C1c2ccccc2C(=O)c2c1ccc1nc(-c3cccnc3)[nH]c21`, the inhibition was found to be 9% in assay [4], 15% in assay [5] and 80% in assay [3].
